Screening data (PubChem)
Compounds with a hit are over-represented: about 2.6% of the library has one in this group of screens.
ASAP1 GAP inh = blocks human ASAP1-stimulated Arf1 GTP hydrolysis. Q9ULH1. GDP FP detection. inhibition, % at 16.5 µM. 360,000 compounds, 0.19% hits; in the data active = inhibition above about 25%;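 also: 0% = vehicle with enzyme and substrate and 100% = no enzyme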
Target sequence (Q9ULH1 325-724 limits assumed): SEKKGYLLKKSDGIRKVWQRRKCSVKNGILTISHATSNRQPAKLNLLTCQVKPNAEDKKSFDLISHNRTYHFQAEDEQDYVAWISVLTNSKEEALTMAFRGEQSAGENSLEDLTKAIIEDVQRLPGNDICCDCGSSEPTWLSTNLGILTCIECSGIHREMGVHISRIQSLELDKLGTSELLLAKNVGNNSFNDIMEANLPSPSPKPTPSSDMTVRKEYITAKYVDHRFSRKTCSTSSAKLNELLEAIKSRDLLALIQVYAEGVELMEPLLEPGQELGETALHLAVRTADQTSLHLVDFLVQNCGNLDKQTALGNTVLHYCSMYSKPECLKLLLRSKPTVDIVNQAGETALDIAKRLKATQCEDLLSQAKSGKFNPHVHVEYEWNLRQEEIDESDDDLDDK
VIM-2 inh = blocks Pseudomonas aeruginosa VIM-2 metallo-beta-lactamase; purified VIM-2, nitrocefin hydrolysis, epi-absorbance fluorescence; inhibition, % at 5.6 µM; 290,000 compounds, 0.89% hits;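 active = inhibition above the mean of all tested compounds plus 3 SD, cutoff set per screening run, cut at about 7.5% in these data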;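 also: red hydrolysis product quenches plate fluorescence so inhibitors raise well fluorescence; 0% = enzyme with DMSO and 100% = DMSO without enzyme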
IMP-1 inh = inhibitors of Pseudomonas aeruginosa IMP-1 metallo-beta-lactamase | inhibition, % at 5.6 µM | 290,000 compounds, 0.45% hits | purified IMP-1, nitrocefin hydrolysis, epi-absorbance fluorescence;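 active = inhibition above the mean plus 3 SD of all compounds in the same screening run, cut at about 4.5% in these data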;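 also: 0% = IMP-1 with DMSO and 100% = DMSO wells lacking enzyme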
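System – purified recombinant IMP-1 beta-lactamase · Input – IMP-1 dispensed at 0.2 nM · Timing – 15 min preincubation plus 25 min reaction at 25 °C · Signal – Epi-absorbance fluorescence, 480 nm excitation, 530 nm emission · Measure – percent IMP-1 inhibition derived from blank-referenced optical density · Controls – Enzyme-plus-DMSO low control, enzyme-free DMSO high control · Replication – singlicate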
ARFGAP1 inhibitor = rat ARFGAP1 inhibition | Q62848 | Arfgap1-stimulated ARF1 GTP hydrolysis, GDP FP detection | inhibition, % at 16.5 µM | 360,000 compounds, 0.26% hits;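 active = inhibition above a per-plate limit, mean inhibition of low control wells plus 3 SD, cut at about 25% in these data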;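 also: 0% = DMSO wells with enzyme and 100% = wells lacking Arfgap1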
Target sequence (Q62848 1-136 limits assumed): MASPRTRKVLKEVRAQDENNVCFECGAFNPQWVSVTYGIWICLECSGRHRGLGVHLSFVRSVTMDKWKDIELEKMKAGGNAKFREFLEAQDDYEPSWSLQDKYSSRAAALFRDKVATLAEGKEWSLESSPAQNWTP
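Replicates: Single well per compound | Assay system: Truncated rat Arfgap1 GAP domain | Control set: No-Arfgap1 wells (100%) versus DMSO full-reaction wells (0%) | Times: Enzyme reaction 120 min at 25 °C after 20 min preincubation | Reagent: Human ARF1(Δ1-17)-GTP substrate | Measured by: Tracer-displacement fluorescence polarization with EDTA stop, 620/688 nm | Measure: Percent inhibition of Arfgap1-stimulated GTP hydrolysis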
Calb FLC = affects C. albicans growth with fluconazole | C. albicans CaCi-2 + fluconazole, Alamar Blue growth, 48 h | growth inhibition, % (test concentration not listed) | 300,000 compounds, 0.57% hits | AID 1979;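 active = growth inhibition above about 58% in most replicates, limit read from the data, passing the limit was not always enough; inconclusive = exactly half the replicates above a set limit; inactive = most replicates below a set limit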;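 also: all wells also contain fluconazole at 8 µg/ml as a sub-toxic cotreatment; 0% = median of DMSO wells and 100% = median of geldanamycin control wells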
PHOSPHO1 inh = blocks human PHOSPHO1 phosphatase activity; AID 1565; 290,000 compounds, 1.1% hits; Q8TCT1; recombinant PHOSPHO1, absorbance phosphatase assay; inhibition, % at 13.3 µM; in the data active = inhibition above about 60%
Active calls of the source: *.

How did O=C(NC1CCCCCCC1)NC1CCCCC1 do in these assays?
ASAP1 GAP inh: -6; VIM-2 inh: -1; IMP-1 inh: -3; ARFGAP1 inhibitor: 8; Calb FLC: 9; PHOSPHO1 inh: 49

How did COc1ccc(S(=O)(=O)N2CCN(CC(=O)NC3CC3)CC2)cc1 do in these assays?
ASAP1 GAP inh: -11; VIM-2 inh: -2; IMP-1 inh: -3; ARFGAP1 inhibitor: 2; Calb FLC: 3; PHOSPHO1 inh: 62*

Results for CCOc1ccccc1C(=O)N/N=C/c1coc2ccc(C)cc2c1=O ?
ASAP1 GAP inh: 1; VIM-2 inh: -3; IMP-1 inh: 10*; ARFGAP1 inhibitor: -25; Calb FLC: -20; PHOSPHO1 inh: 27

Results for COc1ccc(OC)c(Nc2nc(-c3sc(NC(=O)c4ccccc4)nc3C)cs2)c1 ?
VIM-2 inh: -2; IMP-1 inh: 0; Calb FLC: 1; PHOSPHO1 inh: 34

Results for COc1ccc(NC(=O)c2cn(-c3ccccc3)nc2-c2ccncc2)cc1 ?
ASAP1 GAP inh: 3; VIM-2 inh: -3; IMP-1 inh: -3; ARFGAP1 inhibitor: -1; Calb FLC: -10; PHOSPHO1 inh: 8

How did COc1ccc(-c2cc(NC(=O)Cc3c(C)[nH]c4ccccc34)ccc2Nc2cccnc2)cc1F do in these assays?
ASAP1 GAP inh: 16; ARFGAP1 inhibitor: -1

Results for CCOC(=O)C1=C(Cc2ccc(C)cc2)C(=O)c2ccccc2C1=O ?
ASAP1 GAP inh: 14; VIM-2 inh: -2; IMP-1 inh: -4; ARFGAP1 inhibitor: -14; Calb FLC: 28; PHOSPHO1 inh: 44

What do the screens show for `CC(C)CCC(C)NC(=O)Cc1ccc(S(=O)(=O)N2CCOCC2)s1` (configuration not stated)?
ASAP1 GAP inh: 4; VIM-2 inh: -1; IMP-1 inh: -3; ARFGAP1 inhibitor: 14; Calb FLC: -2; PHOSPHO1 inh: 29

How did CC(=O)Nc1ccc(NC(=O)CN(c2ccc([N+](=O)[O-])cc2)S(=O)(=O)c2ccccc2)cc1 do in these assays?
ASAP1 GAP inh: 7; VIM-2 inh: -3; IMP-1 inh: -2; ARFGAP1 inhibitor: 12; Calb FLC: -1; PHOSPHO1 inh: 67*

What do the screens show for `CCCCCCCc1nc2c(=O)n(C)c3ccccc3c2o1`?
ASAP1 GAP inh: 5; VIM-2 inh: -4; IMP-1 inh: -5; ARFGAP1 inhibitor: 20; Calb FLC: 1; PHOSPHO1 inh: 63*

What do the screens show for `CC(C)n1c(=N)c(C(=O)NCCc2ccccc2)cc2c(=O)n3ccccc3nc21`?
ASAP1 GAP inh: 3; VIM-2 inh: 3; IMP-1 inh: -3; ARFGAP1 inhibitor: -6; Calb FLC: 1; PHOSPHO1 inh: 63*

What do the screens show for `CCOC(=O)c1cc2occc2n1Cc1c(F)cccc1Cl`?
ASAP1 GAP inh: 11; VIM-2 inh: -3; IMP-1 inh: -1; ARFGAP1 inhibitor: -8; Calb FLC: 6; PHOSPHO1 inh: 1

How did Cc1ccc(-n2c(N)c(-c3nc4ccccc4n3C)sc2=S)cc1 do in these assays?
ASAP1 GAP inh: 1; VIM-2 inh: -2; IMP-1 inh: -3; ARFGAP1 inhibitor: 0; Calb FLC: -6; PHOSPHO1 inh: 69*

What do the screens show for `Cc1nnc(NC(=O)CSc2nc3ccccc3[nH]2)s1`?
ASAP1 GAP inh: -18; VIM-2 inh: -2; IMP-1 inh: -2; ARFGAP1 inhibitor: 10; Calb FLC: 28; PHOSPHO1 inh: 33

What do the screens show for `COc1cccc(-c2cc(C(F)(F)F)nc(N3CCC(C)CC3)n2)c1`?
ASAP1 GAP inh: 5; VIM-2 inh: -2; IMP-1 inh: 4.5*; ARFGAP1 inhibitor: -9; Calb FLC: 2; PHOSPHO1 inh: 37

How did COc1ccc(OCCNC(=O)c2ccc3nc(C)c(N(C)C(=O)CCc4ccccc4)n3c2)cc1 do in these assays?
ASAP1 GAP inh: 13; ARFGAP1 inhibitor: 20

Results for O=C(NC1CC1)C1CCN(c2nc3ccccc3s2)CC1 ?
ASAP1 GAP inh: 16; VIM-2 inh: -5; IMP-1 inh: -3; ARFGAP1 inhibitor: 4; Calb FLC: -8; PHOSPHO1 inh: 23

How did CCCSC1=C(C#N)C(c2ccc(Cl)cc2Cl)CC(=O)N1 (configuration not stated) do in these assays?
ASAP1 GAP inh: 11; VIM-2 inh: -2; IMP-1 inh: -5; ARFGAP1 inhibitor: -10; Calb FLC: 16; PHOSPHO1 inh: 17

How did Cc1cc(=S)nc(-c2ccccn2)[nH]1 do in these assays?
ASAP1 GAP inh: -16; VIM-2 inh: 11*; IMP-1 inh: -1; ARFGAP1 inhibitor: 2; Calb FLC: 1; PHOSPHO1 inh: -108

What do the screens show for `Cc1ccc(CCNC(=O)C2CCCN(S(=O)(=O)c3cnc[nH]3)C2)cc1` (configuration not stated)?
ASAP1 GAP inh: 0; VIM-2 inh: 0; IMP-1 inh: 4.8*; ARFGAP1 inhibitor: 4; Calb FLC: 0; PHOSPHO1 inh: -2

How did COCCn1c(C)cc(C(=O)CSc2nnc(-c3cccnc3)n2-c2ccccc2F)c1C do in these assays?
ASAP1 GAP inh: -2; VIM-2 inh: 0; IMP-1 inh: -3; ARFGAP1 inhibitor: 11; Calb FLC: 9; PHOSPHO1 inh: 90*

What do the screens show for `Cc1[nH]c2ccc(-c3nnc(SCC(=O)c4ccccc4F)o3)cc2c1C`?
ASAP1 GAP inh: 7; VIM-2 inh: -5; IMP-1 inh: -4; ARFGAP1 inhibitor: 10; Calb FLC: 5; PHOSPHO1 inh: 88*

How did C/C(=N\NC(=O)c1nn(C)c(C)c1Br)c1ccc(NC(=O)C2CCCC2)cc1 do in these assays?
ASAP1 GAP inh: -2; VIM-2 inh: -3; IMP-1 inh: -2; ARFGAP1 inhibitor: -5; Calb FLC: 112*; PHOSPHO1 inh: 17

How did O=C(N[C@H](C(=O)N1CCC[C@H]1C(=O)NCc1ccccc1)c1ccccc1)c1ccccc1 do in these assays?
ASAP1 GAP inh: -3; ARFGAP1 inhibitor: -9

How did CC(C)CC1=C/C(=C/c2ccc(-c3ccccc3)o2)C(=O)O1 do in these assays?
ASAP1 GAP inh: -13; VIM-2 inh: -3; IMP-1 inh: 4.9*; ARFGAP1 inhibitor: -9; Calb FLC: 18; PHOSPHO1 inh: -5

Results for COc1ccc(-n2ccnc(SCC(=O)NC3CCCC3)c2=O)cc1 ?
ASAP1 GAP inh: 2; VIM-2 inh: 3; IMP-1 inh: 4.6*; ARFGAP1 inhibitor: -10; Calb FLC: 4; PHOSPHO1 inh: 17

How did CC(C)C1C(C#N)=C(N)SC(N)=C1C#N do in these assays?
ASAP1 GAP inh: -10; VIM-2 inh: -2; IMP-1 inh: 0; ARFGAP1 inhibitor: -14; Calb FLC: 5; PHOSPHO1 inh: 73*

Results for N#Cc1ccc(-c2nc3cc(Cl)ccc3c(=O)n2O)cc1 ?
ASAP1 GAP inh: -1; VIM-2 inh: 0; IMP-1 inh: -2; ARFGAP1 inhibitor: -7; Calb FLC: 101*; PHOSPHO1 inh: 11

What do the screens show for `C[C@@H]1CN([C@@H](C)CO)C(=O)c2cc(Br)cnc2O[C@@H]1CN(C)C(=O)c1ccc(F)cc1`?
ASAP1 GAP inh: 8; ARFGAP1 inhibitor: 1

Results for O=C1c2cccnc2C(=O)N1Cc1ccc(S(=O)(=O)N2CCN(c3ccc(Cl)cc3)CC2)cc1 ?
ASAP1 GAP inh: 2; VIM-2 inh: 8.5*; IMP-1 inh: 2; ARFGAP1 inhibitor: -1; Calb FLC: 8; PHOSPHO1 inh: 48
